Most compounds without a hit are left out; they make up all but 5.5% or so of the library.
KCC2 mod = modulates chloride dependent transport by human KCC2; Q9H2X9; KCC2 cells, thallium flux FluoZin-2 fluorescence; B-score of Tl+ flux slope (higher = more flux/activation; lower = inhibition) at 10 µM; actives 2.2% (n = 190,000);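 active = thallium flux slope and its plate-corrected score both differing from the plate sample mean at a set confidence after two filtering rounds, in either direction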;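 also: slope of fluorescence scaled to starting intensity during 10 to 20 s after thallium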
Target sequence (Q9H2X9 whole entry, looked up): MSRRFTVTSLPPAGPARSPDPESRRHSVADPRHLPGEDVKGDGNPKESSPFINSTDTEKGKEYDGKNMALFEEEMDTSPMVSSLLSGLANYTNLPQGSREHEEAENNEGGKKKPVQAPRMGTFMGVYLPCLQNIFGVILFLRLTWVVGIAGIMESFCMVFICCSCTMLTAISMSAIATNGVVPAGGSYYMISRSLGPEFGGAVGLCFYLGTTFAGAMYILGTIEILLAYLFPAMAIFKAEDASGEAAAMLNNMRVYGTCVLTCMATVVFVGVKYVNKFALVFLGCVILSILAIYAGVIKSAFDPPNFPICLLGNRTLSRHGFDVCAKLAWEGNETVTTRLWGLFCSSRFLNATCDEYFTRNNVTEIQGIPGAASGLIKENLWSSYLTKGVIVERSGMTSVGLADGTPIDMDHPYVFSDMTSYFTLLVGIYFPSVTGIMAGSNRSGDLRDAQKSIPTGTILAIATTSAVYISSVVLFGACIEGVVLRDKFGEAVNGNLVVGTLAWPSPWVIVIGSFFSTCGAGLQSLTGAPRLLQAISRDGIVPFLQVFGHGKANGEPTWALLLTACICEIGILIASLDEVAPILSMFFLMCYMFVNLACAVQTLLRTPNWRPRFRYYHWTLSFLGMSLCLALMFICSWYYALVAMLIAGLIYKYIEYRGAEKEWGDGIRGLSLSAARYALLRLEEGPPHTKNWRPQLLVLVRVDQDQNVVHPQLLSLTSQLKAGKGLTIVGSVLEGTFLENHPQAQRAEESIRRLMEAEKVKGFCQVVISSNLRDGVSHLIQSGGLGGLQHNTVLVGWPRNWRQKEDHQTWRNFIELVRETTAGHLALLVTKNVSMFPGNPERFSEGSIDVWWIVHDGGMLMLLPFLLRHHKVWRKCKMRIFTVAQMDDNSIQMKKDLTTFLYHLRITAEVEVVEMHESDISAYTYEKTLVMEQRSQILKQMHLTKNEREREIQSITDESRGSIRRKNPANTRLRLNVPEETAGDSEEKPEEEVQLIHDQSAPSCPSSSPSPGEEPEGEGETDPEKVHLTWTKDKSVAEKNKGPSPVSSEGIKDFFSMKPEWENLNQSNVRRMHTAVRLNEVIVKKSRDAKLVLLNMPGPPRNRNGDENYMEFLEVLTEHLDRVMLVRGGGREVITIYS
STAT3 inh = STAT3 signaling inhibition. inhibition, % at 5.5 µM. AID 862. actives 0.89% (n = 190,000). U3A cells, IL-6 STAT3-luciferase reporter, luminescence; host cell line lacks STAT1;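 active = inhibition above the mean inhibition across all screened compounds plus 3 SD, cut at about 44% in these data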;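 also: 0% = DMSO only wells and 100% = 100 µM nifuroxazide control wells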
STAT3 act = increases IL-6 driven STAT3 reporter signal | actives 0.91% (n = 190,000) | AID 871 | U3A cells, IL-6 STAT3-luciferase reporter, luminescence; 100% = signal with IL-6 EC80 alone | activation (% of control), % at 5.6 µM;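 active = activation above the screen-wide mean of compound activation plus 3 SD, cut at about 130% in these data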;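 also: 0% = background luminescence of wells with medium and substrate only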
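Material: human STAT1-deficient U3A cells with stable STAT3-luciferase reporter / Probe or stimulus: IL-6 stimulus at 33 ng/mL final / Schedule: 1 h compound pre-exposure, 6 h IL-6 stimulation, 37 °C / Technique: luminescence / Read-out basis: percent of IL-6-only median luminescence / Control set: IL-6-only high control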
HSV replic up = HSV replication enhancement; AID 1956; HSV replication augmentation in cells, fold increase; maximum fold increase; actives 0.005% (n = 220,000); in the data active = maximum fold increase above about 1.5; tested in PC3 cells
STAT1 blocker = reduces IFN-gamma driven STAT1 reporter signal; actives 0.35% (n = 200,000); inhibition, % at 5.5 µM; AID 920; NIH 3T3 STAT1-luciferase reporter, luminescence;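 active = inhibition above a set limit, the mean inhibition across all tested compounds plus 3 SD, cut at about 34% in these data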;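 also: 0% = IFN-gamma with DMSO and 100% = IFN-gamma with 300 µM nifuroxazide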
STAT1 act = STAT1 signaling activation | NIH 3T3 STAT1-luciferase reporter, IFN-gamma, luminescence; 100% = IFN-gamma alone, no compound | AID 932 | actives 2.6% (n = 200,000) | activation (% of control), % at 5.5 µM;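 active = activation above the screen-wide mean activation plus 3 SD, cut at about 130% in these data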;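 also: raw ratio to IFN-gamma control signal so 100% means no change and 0% no light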
Active calls of the source: *; i = inactive; · = no result given.

SMILES | KCC2 mod | STAT3 inh | STAT3 act | HSV replic up | STAT1 blocker | STAT1 act
Cc1ccc(/C(N)=N/OC(=O)c2cccc(F)c2)cc1 | -0.71 | -34 | 128 | i | -40 | 137*
CCOC(=O)C(C)Sc1ncnc2c1nnn2-c1ccc(F)cc1 (stereo unspecified) | · | 9 | 93 | i | -35 | 132*
COc1ccc(Nc2nc(-c3ccc(OC)cc3)c(CCC(=O)O)s2)cc1 | -2.9 | · | · | i | · | ·
O=C(CN1C(=O)CCC1=O)Nc1nc(-c2nc3ccccc3s2)cs1 | -0.48 | 0 | 100 | i | -32 | 131*
COC(=O)C(NC(C)=O)(Nc1nc2c(C)cc(C)cc2s1)C(F)(F)F (stereo unspecified) | · | -3 | 102 | i | 0 | 100
O=C(OCCN=C1NS(=O)(=O)c2ccccc21)c1cccs1 | -0.76 | 4 | 98 | i | -2 | 102
Cc1cccc(-n2ncc3c(N(C)C4CCCCC4)ncnc32)c1 | -0.017 | · | · | i | · | ·
CNc1cc(CSc2ccc(Cl)cc2)nc(C)n1 | -0.83 | 0 | 106 | i | -38 | 135*
COc1ccc(-n2cnc3cc(NCc4cccs4)ccc32)cc1 | · | -3 | 106 | · | -34 | 131*
O=C(NCCNc1nccc(C(F)(F)F)n1)c1cccs1 | 0.58 | · | · | i | · | ·
CCOC(=O)COc1ccc2ccccc2c1/C=C/[N+](=O)[O-] | -0.34 | 8 | 91 | i | -2 | 102
CC1CCN(C(=O)CSc2nnc(-c3cc4ccccc4cc3O)n2Cc2ccco2)CC1 | -1.6 | 13 | 94 | i | 2 | 99
Cc1ccc2nsnc2c1NC(=O)Cc1ccc(Cl)cc1 | -0.66 | 14 | 90 | i | 8 | 91
Cc1c(Cl)cccc1NC(=O)[C@@H](NC(=O)c1ccccc1Cl)C(C)C | -0.18 | -2 | 100 | i | 1 | 99
COc1ccc(S(=O)(=O)Nc2cccc(S(=O)(=O)N3CCCCCC3)c2)cc1 | -0.47 | -12 | 105 | i | -8 | 108
N#Cc1c2c(c(-c3ccccc3Cl)[nH]c1=S)CCCC2 | 40* | -6 | 109 | i | 4 | 95
Cc1nc(NC(N)=S)sc1C(=O)Nc1ccccc1 | -0.89 | 14 | 92 | i | 2 | 98
CCCOC(=O)c1ccc(NC(=O)CC(C)(C)C)cc1 | -0.69 | -9 | 112 | i | -50 | 144*
C/C(=N\N=c1/sc2ccccc2n1C)c1ccccn1 | 0.035 | 5 | 100 | i | -49 | 142*
CC(C)C(NC(=O)C1CCCCC1)C(=O)Nc1ccncc1 (stereo unspecified) | · | 6 | 100 | i | 2 | 98
O=C(CSCc1ccc(Cl)cc1)Nc1ccccc1O | 0.11 | -5 | 108 | i | -7 | 104
O=C(N/N=C1\CCc2ccccc21)c1ccccc1Cl | -0.84 | 5 | 99 | i | -35 | 131*
CC(C)c1ccc(S(=O)(=O)/N=C2/C=CC(=O)c3ccccc32)cc1 | 1.1 | -33 | 135* | i | 7 | 94
O=C(Nc1ccc(N2CCN(C(=O)c3ccc(Cl)cc3)CC2)cc1)c1ccc([N+](=O)[O-])o1 | -1.1 | -2 | 106 | i | -46 | 139*
C=CCn1c(C)cc(C2=NNC(=NCc3ccccc3)SC2)c1C | 0.48 | -13 | 114 | i | -14 | 112
SMILES | KCC2 mod | STAT3 inh | STAT3 act | HSV replic up | STAT1 blocker | STAT1 act
COC(=O)c1ccc(C(=O)O)nc1 | -0.069 | · | · | i | · | ·
Cn1c(O)c(N=NC(=O)c2ccco2)c2ccccc21 | 0.62 | 20 | 86 | i | -24 | 121
Cc1cc(=O)c2ccc3ccccc3c2[nH]1 | -0.027 | -4 | 108 | · | 1 | 99
CCOc1ccc(-n2nnnc2-c2nc3ccccc3s2)cc1 | 0.061 | 4 | 95 | i | -45 | 140*
Cc1cc2ncn(/N=C/c3ccc([N+](=O)[O-])o3)c2cc1C | 0.22 | 9 | 96 | i | -5 | 105
Cc1ccc(-c2nnc(SCC(C)C)n2C)cc1 | 0.78 | 2 | 102 | i | -41 | 138*
Cn1cnc2cc(NCc3cccs3)ccc21 | 1.2 | 4 | 100 | · | -14 | 112
O=C(Nc1ccc(Cl)cc1)c1ccc(OCC2CCCO2)cc1 (stereo unspecified) | -1.2 | 16 | 89 | i | -40 | 137*
c1ccc2c(c1)oc1c(NCc3ccc4c(c3)OCO4)ncnc12 | -5.1* | 4 | 101 | i | 8 | 91
CCc1c(C)c(C#N)c2[nH]c3ccccc3n2c1=S | 0.13 | · | · | i | · | ·
CC1CN(S(=O)(=O)c2cccc(C(=O)Nc3ccc(S(=O)(=O)Nc4ncccn4)cc3)c2)CC(C)O1 (stereo unspecified) | 1.1 | 6 | 97 | i | -2 | 101
O=C(Nc1ccc(Oc2ccccc2)cc1)C1CCCO1 (stereo unspecified) | · | 2 | 102 | i | -36 | 132*
CC1=C(C(=O)Nc2cccc(C)n2)C(c2ccc3c(c2)OCO3)C2=C(CC(c3ccco3)CC2=O)N1 (stereo unspecified) | -0.42 | 6 | 98 | i | 9 | 86
COc1ccccc1-c1ccc(SCC(=O)NCc2ccc3c(c2)OCO3)nn1 | -1.5 | 16 | 95 | i | 4 | 94
CCCCOc1ccc(-c2ncc(C(=O)O)c(C)n2)cc1 | -0.93 | 6 | 99 | i | -39 | 136*
O=C(Nc1nccs1)c1ccc(NC(=O)c2ccco2)cc1 | · | -4 | 104 | i | -48 | 137*
CCCc1cc(=O)n2[nH]c(-c3ccccc3)cc2n1 | -0.2 | -19 | 122 | i | -37 | 134*
CCN1CCc2nc(NC(=O)c3ccccc3)sc2C1 | 0.7 | 5 | 101 | · | -51 | 147*
CNc1ccc([N+](=O)[O-])cc1-c1nc2ccccc2[nH]c1=O | 0.016 | · | · | i | · | ·
CCC(=O)Nc1cc(-c2nn(C)c(=O)c3ccccc23)ccc1OC | -2.2 | 2 | 100 | i | 22 | 80
CC(=O)c1c(C)[nH]c(C(=O)Nc2nc(C)cs2)c1C | 0.02 | 85* | 30 | i | 70* | 34
Cc1cccc(NC(=S)N/N=C/C(C)c2ccccc2)c1C (stereo unspecified) | 5.5 | -3 | 107 | i | -7 | 105
COC(=O)c1ccc(CC(=O)c2ccc(O)cc2O)o1 | -0.84 | 8 | 95 | i | 21 | 80
COCCCNC(=O)C(=O)N/N=C/c1cc2c(cc1Br)OCO2 | 0.18 | 5 | 100 | i | 0 | 98
C=C(C)C1CC=C(C)/C(=N/NC(=O)COc2ccccc2Cl)C1 (stereo unspecified) | 0.0032 | 3 | 96 | i | -3 | 102
Cc1ccc(S(=O)(=O)N2CCC(CN3C(=O)c4cccc5cccc(c45)C3=O)CC2)cc1 | -0.16 | -108 | 186* | i | 1 | 99
CCOc1ccc(-c2cc(C(=O)O)c3ccccc3n2)c(OCC)c1 | -0.012 | -38 | 135* | i | -4 | 104
Cc1nccc2oc(=O)c(NC(=O)c3ccc(Cl)cc3)cc12 | -0.25 | 24 | 82 | i | -5 | 104
COc1cccc(C(=O)Nc2ccccc2F)c1 | -0.59 | 12 | 92 | i | -33 | 132*

Bioassay records as filed in PubChem BioAssay.
